Laboratory results from ChEMBL document CHEMBL2150971, “Selective depletion of mutant p53 by cancer chemopreventive isothiocyanates and their structure-activity relationships” (J Med Chem, 2011).
The source made the active and inactive calls. The rule behind the calls is not given here.

What was measured:
[1] = target: Cellular tumor antigen p53 (Homo sapiens) (UniProt P04637); test: Induction of p53 depletion in human HCT116 cells at 20 uM incubated for 2 to 24 hrs by immunoblot analysis; format: cell-based; conditions: HCT-116
Outline: (§1)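 Wild-type p53 lines HCT116, A549 and MCF-7 treated with 20 µM for 2, 4, 8 and 24 h; lysates immunoblotted for p53 (DO-1) and β-actin, ECL.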

[2] = test system: MDA-MB-468; test: Induction of apoptosis in human MDA-MB-468 cells expressing p53 R273H mutant assessed as caspase-3 activation incubated for 24 hrs; format: functional, cell-based
Outline: (§2)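 Cells treated with DMSO or drug for 24 h, lysed in ice-cold kit buffer; 100–200 µg protein incubated with Ac-DEVD-p-nitroaniline at 37 °C for 2–4 h; p-nitroanilide read at 405 nm; mean ± SD of three independent experiments.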

[3] = test system: Cellular tumor antigen p53 (Homo sapiens), P04637 [G245C]; test: Induction of p53 G245C mutant depletion in human NCI-H596 cells incubated for 2 to 6 hrs by immunoblot analysis; format: cell-based
Outline: (§3)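 H596 cells (G245C p53), maintained in DMEM or RPMI-1640 with 10% FBS, treated either at 15 µM for varying times up to 24 h or at varying concentrations (10–60 µM) for 2 h; whole-cell lysates, equal protein on SDS gels, PVDF, blotted with p53 DO-1 and β-actin antibodies, ECL.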

[4] = test system: Cellular tumor antigen p53 (Homo sapiens), P04637 [P151S]; test: Induction of p53 P151S mutant depletion in human SCC4 cells at 15 uM by immunoblot analysis; format: cell-based; conditions: SCC-4, TDE = time-dependent effect
Outline: (§4)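 Mutant-p53 lines SCC-4, MDA-MB-468 and MDA-MB-231 exposed to 15 µM for a time course; lysates immunoblotted with p53 DO-1 and β-actin antibodies, ECL detection.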

[5] = test system: Cellular tumor antigen p53 (Homo sapiens), P04637 [R280K]; test: Induction of p53 R280K mutant depletion in human MDA-MB-231 cells at 15 uM by immunoblot analysis; format: cell-based; conditions: TDE = time-dependent effect; outline: as §4
[6] = test system: H1299; test: Induction of non-temperature sensitive p53 175H mutant depletion in human H1299 cells at 15 uM incubated for 24 hrs at 37 degC by immunoblot analysis; format: cell-based
[7] = test system: Cellular tumor antigen p53 (Homo sapiens), P04637 [R273H]; test: Induction of p53 R273H mutant depletion in human MDA-MB-468 cells at 15 uM by immunoblot analysis; format: cell-based; conditions: TDE = time-dependent effect; outline: as §4
[8] = test system: NCI-H596; test: Effect on HSP90 protein expression in human NCI-H596 cells by immunoblot analysis; format: functional, cell-based
Outline: (§5)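 H596 lung cancer cells treated with 15 µM; whole-cell lysates in HEPES pH 7.4/Triton X-100 lysis buffer with protease and phosphatase inhibitors; equal protein resolved on 4–12% Bis-Tris gels, transferred to PVDF, immunoblotted; ECL detection.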

[9] = test system: H1299; test: Induction of non-temperature sensitive p53 175H mutant depletion in human H1299 cells at 15 uM incubated for 24 hrs at 32.5 degC by immunoblot analysis; format: cell-based
[10] = test system: Cellular tumor antigen p53 (Homo sapiens), P04637 [R280K]; test: Induction of p53 R280K mutant depletion in human MDA-MB-231 cells at 10 uM by immunoblot analysis; format: cell-based
Outline: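 MDA-MB-231 cells treated with 10 µM for 24 h; whole-cell lysates immunoblotted for p53 (DO-1) with β-actin loading control, ECL.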

[11] = test system: NCI-H596; test: Effect on p53 mRNA expression in human NCI-H596 cells at 15 uM incubated for 2 to 6 hrs by RT-PCR; format: functional, cell-based
Outline: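 H596 cells exposed to 15 µM for 2, 4 and 6 h, vehicle DMSO; total RNA extracted, one-step RT-PCR for p53 and β-actin mRNA.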

[12] = test system: Cellular tumor antigen p53 (Homo sapiens), P04637 [R273H]; test: Induction of p53 R273H mutant depletion in human SW480 cells at 10 uM by immunoblot analysis; format: cell-based; conditions: TDE = time-dependent effect
Outline: (§6)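 DU145 and SW480 cells exposed to 10 µM for a time course; lysates immunoblotted with p53 DO-1 and β-actin antibodies, ECL detection.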

[13] = test system: H1299; test: Induction of temperature sensitive p53 143A mutant depletion in human H1299 cells at 15 uM incubated for 24 hrs at 37 degC by immunoblot analysis; format: cell-based
[14] = target: Cellular tumor antigen p53 (Homo sapiens) (UniProt P04637); test: Induction of p53 depletion in human MCF7 cells at 20 uM incubated for 2 to 24 hrs by immunoblot analysis; format: cell-based; outline: as §1
[15] = target: Cellular tumor antigen p53 (Homo sapiens) (UniProt P04637); test: Induction of p53 activation in human MCF7 cells at 20 uM incubated for 24 hrs by immunoblot analysis; format: cell-based; outline: as §1
[16] = test system: NCI-H596; test: Induction of apoptosis in human NCI-H596 cells expressing p53 G245C mutant assessed as caspase-3 activation incubated for 24 hrs; format: functional, cell-based; outline: as §2
[17] = target: Cellular tumor antigen p53 (Homo sapiens) (UniProt P04637); test: Induction of p53 depletion in human MCF10A cells at 15 uM incubated for 2 to 24 hrs by immunoblot analysis; format: cell-based; conditions: MCF-10A
Outline: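 MCF-10A normal mammary epithelial cells treated with 15 µM for 2, 4, 8 and 24 h; lysates immunoblotted for p53 (DO-1) and β-actin, ECL.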

[18] = target: Cellular tumor antigen p53 (Homo sapiens) (UniProt P04637); test: Induction of p53 depletion in human A549 cells at 20 uM incubated for 2 to 24 hrs by immunoblot analysis; format: cell-based; outline: as §1
[19] = test system: MDA-MB-231; test: Induction of apoptosis in human MDA-MB-231 cells expressing p53 R280K mutant assessed as caspase-3 activation incubated for 24 hrs; format: functional, cell-based; outline: as §2
[20] = test system: MCF7; test: Induction of apoptosis in human MCF7 cells expressing wild type p53 assessed as caspase-3 activation incubated for 24 hrs; format: functional, cell-based; outline: as §2
[21] = test system: NCI-H596; test: Effect on Bax protein expression in human NCI-H596 cells by immunoblot analysis; format: functional, cell-based; outline: as §5
[22] = test system: Cellular tumor antigen p53 (Homo sapiens), P04637 [G245C]; test: Induction of p53 G245C mutant depletion in human NCI-H596 cells at 15 uM by immunoblot analysis; format: cell-based; conditions: TDE = time-dependent effect; outline: as §3
[23] = test system: DU-145; test: Induction of p53 […] mutant depletion in human DU145 cells at 10 uM by immunoblot analysis; format: cell-based; conditions: TDE = time-dependent effect; outline: as §6
[24] = test system: HCT-116; test: Induction of apoptosis in human HCT116 cells expressing wild type p53 assessed as caspase-3 activation incubated for 24 hrs; format: functional, cell-based; outline: as §2
[25] = test system: H1299; test: Induction of temperature sensitive p53 143A mutant depletion in human H1299 cells at 15 uM incubated for 24 hrs at 32.5 degC by immunoblot analysis; format: cell-based
[26] = test system: NCI-H596; test: Effect on DR5 protein expression in human NCI-H596 cells by immunoblot analysis; format: functional, cell-based; outline: as §5
[27] = test system: Cellular tumor antigen p53 (Homo sapiens), P04637 [G245C]; test: Induction of p53 G245C mutant depletion in human NCI-H596 cells at 20 uM by immunoblot analysis; format: cell-based
[28] = test system: SW480; test: Induction of apoptosis in human SW480 cells expressing p53 R273H mutant assessed as caspase-3 activation incubated for 24 hrs; format: functional, cell-based; outline: as §2
[29] = test system: NCI-H596; test: Effect on JNK protein expression in human NCI-H596 cells by immunoblot analysis; format: functional, cell-based; outline: as §5
[30] = test system: A549; test: Induction of apoptosis in human A549 cells expressing wild type p53 assessed as caspase-3 activation incubated for 24 hrs; format: functional, cell-based; outline: as §2
[31] = test system: Cellular tumor antigen p53 (Homo sapiens), P04637 [G245C]; test: Induction of covalent cysteine modification at p53 G245C mutant in human NCI-H596 cells at 100 uM incubated for 1 hr by monochlorobimane fluorometric assay; format: cell-based
[32] = test system: Cellular tumor antigen p53 (Homo sapiens), P04637 [G245C]; test: Induction of p53 G245C mutant depletion in human NCI-H596 cells at 40 uM incubated for 2 hrs by immunoblot analysis; format: cell-based; outline: as §3
[33] = test system: Cellular tumor antigen p53 (Homo sapiens), P04637 [G245C]; test: Induction of p53 G245C mutant depletion in human NCI-H596 cells at 10 uM incubated for 2 hrs by immunoblot analysis; format: cell-based; outline: as §3
[34] = test system: Cellular tumor antigen p53 (Homo sapiens), P04637 [G245C]; test: Induction of p53 G245C mutant depletion in human NCI-H596 cells at 20 uM incubated for 2 hrs by immunoblot analysis; format: cell-based; outline: as §3
[35] = test system: Cellular tumor antigen p53 (Homo sapiens), P04637 [G245C]; test: Induction of conformational changes in p53 G245C mutant in human NCI-H596 cells at 60 uM incubated for 1 hr at 32 degC by tryptophan fluorescence emission spectroscopy; format: cell-based
Outline: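 6 µM purified G245C p53 DNA-binding domain incubated 1 h at 32 °C alone, with DMSO or 60 µM agent; intrinsic fluorescence emission 285–400 nm, excitation 280 nm, slit 5 nm, 3 scans averaged.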

[36] = test system: MDA-MB-231; test: Induction of apoptosis in human MDA-MB-231 cells expressing p53 R280K mutant at 10 uM incubated for 24 hrs by FITC/Annexin-V staining method; format: functional, cell-based
Outline: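 MDA-MB-231 cells at 40–50% confluency treated with DMSO or 10 µM in DMSO for 24 h; washed in cold PBS, stained with FITC-Annexin V and propidium iodide, analysed by flow cytometry; early apoptotic (Annexin V+/PI−) fraction; mean ± SD of three experiments, unequal-variance two-sample t-test.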

[37] = test system: Cellular tumor antigen p53 (Homo sapiens), P04637 [G245C]; test: Induction of p53 G245C mutant depletion in human NCI-H596 cells at 15 uM up to 24 hrs by immunoblot analysis; format: cell-based; outline: as §3
[38] = test system: Cellular tumor antigen p53 (Homo sapiens), P04637 [G245C]; test: Induction of p53 G245C mutant depletion in human NCI-H596 cells at 60 uM after 2 hrs by immunoblot analysis; format: cell-based; outline: as §3

`S=C=NCCc1ccccc1` was tested, and the Activity [1] was “inactive”, the Activity [2] was “Active” and the Activity [3] was “Dose-dependent effect”. For the same molecule, the Activity [4] was “tde”, the Activity [5] was “tde” and the Activity [6] was “Active”. For the same molecule, the Activity [7] was “tde”, the Activity [8] was “inactive” and the Activity [9] was “Active”. The Activity [10] was “Active”, the Activity [11] was “inactive” and the Activity [12] was “tde”. The Activity [13] was “Active”, the Activity [14] was “inactive” and the Activity [15] was “Active”. For the same molecule, the Activity [16] was “Active”, the Activity [17] was “inactive” and the Activity [18] was “inactive”. For the same molecule, the Activity [19] was “Active”, the Activity [20] was “inactive” and the Activity [21] was “inactive”. The Activity [22] was “tde”, the Activity [23] was “tde” and the Activity [24] was “inactive”. The Activity [25] was “inactive”, the Activity [26] was “inactive” and the Activity [27] was “Active”. The Activity [28] was “Active”, the Activity [29] was “inactive” and the Activity [30] was “inactive”. The Activity [31] was “Active”.

In the case of `C=CCN=C=S`, the Activity [10] is reported as “inactive”, the Activity [32] is reported as “inactive” and the Activity [27] is reported as “inactive”. The Activity [31] was “inactive”.

With `S=C=NCc1ccccc1` the Activity [10] was “Active”, the Activity [33] was “Active” and the Activity [34] was “Active”. For the same molecule, the Activity [35] was “Active”, the Activity [36] was “Active” and the Activity [27] was “Active”. For the same molecule, the Activity [31] was “Active”.

In the case of `S=C=NCc1ccc(Oc2ccccc2)cc1`, the Activity [10] is reported as “Active”, the Activity [35] is reported as “Active” and the Activity [27] is reported as “Active”.

With `S=C=NCCCCCCc1ccccc1` the Activity [10] was “Active” and the Activity [27] was “Active”.

For `S=C=NCCCCCc1ccccc1`, the Activity [10] was “Active” and the Activity [27] was “Active”.

`CNCCc1ccccc1` was tested, and the Activity [37] was “inactive”, the Activity [38] was “inactive” and the Activity [27] was “inactive”.

For `C[C@@H](N=C=S)c1ccccc1`, the Activity [10] was “inactive”, the Activity [35] was “Active” and the Activity [27] was “inactive”.

`S=C=NCc1ccc(Cl)cc1` was tested, and the Activity [10] was “Active”, the Activity [27] was “Active” and the Activity [31] was “Active”.
